# Active and inactive are the calls of the source. No cut-off for these calls is given here.
# How the values were obtained:
# CCRF-CEM = assay: Growth inhibition of human CCRF-CEM cells after 48 hrs by SRB assay; type: functional
# [1] = Ratio of compound IC50 to paclitaxel IC50 for mouse JC cells after 48 hrs by SRB assay; type: functional
# JC = assay: Modulatory activity at P-gp in mouse JC cells assessed as lowest drug concentration required to increase intracellular [3H]taxol accumulation pretreated for 30 mins prior to [3H]taxol addition measured after 60 mins by liquid scintillation counting analysis; type: cell-based
# Procedure, shortened: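 JC cells were seeded at about 25% confluency and grown 3–4 days to near confluency. Medium was switched to serum-free, and compounds were preincubated for 30 min at 37 °C. About 0.1 µCi [³H]Taxol (75 Ci/mmol) per well followed, for 60 min at 37 °C. Cells were washed twice with ice-cold PBS and lysed in 1% SDS. Intracellular label was counted by liquid scintillation, and the lowest concentration giving maximal accumulation was recorded.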
# [2] = Cytotoxicity against mouse JC cells assessed as inhibition of cell survival after 48 hrs by SRB assay; type: functional, cell-based
# Procedure, shortened: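 JC (CRL-2116) cells kept in RPMI-1640 with L-glutamine, 10% FBS and 50 μg/ml gentamicin at 37 °C, 5% CO₂. Cells were seeded at about 20% confluency and left 24 h to attach, then exposed to a range of concentrations for 48 h. Cells were PBS-washed, fixed in 10% trichloroacetic acid and stained with 0.4% SRB in 1% acetic acid. Dye was dissolved in 10 mM Tris and absorbance read at 570 nm.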
# SW-620 = assay: Growth inhibition of human SW620 cells after 48 hrs by SRB assay; type: functional; details: SW-620, 48 h
# KM12 = assay: Growth inhibition of human KM12 cells after 48 hrs by SRB assay; type: functional; details: KM12, 48 h
# HT-29 = assay: Growth inhibition of human HT-29 cells after 48 hrs by SRB assay; type: functional; details: HT-29, 48 h
# HCT-15 = assay: Growth inhibition of human HCT15 cells after 48 hrs by SRB assay; type: functional; details: HCT-15, 48 h
# HCT-116 = assay: Growth inhibition of human HCT116 cells after 48 hrs by SRB assay; type: functional; details: HCT-116, 48 h
# [3] = Growth inhibition of human HCC2998 cells after 48 hrs by SRB assay; type: functional; details: HCC 2998, 48 h
# COLO 205 = assay: Growth inhibition of human COLO205 cells after 48 hrs by SRB assay; type: functional; details: COLO 205, 48 h
# U-251 = assay: Growth inhibition of human U251 cells after 48 hrs by SRB assay; type: functional; details: U-251, 48 h
# SNB-75 = assay: Growth inhibition of human SNB75 cells after 48 hrs by SRB assay; type: functional; details: SNB-75, 48 h
# SF-539 = assay: Growth inhibition of human SF539 cells after 48 hrs by SRB assay; type: functional; details: SF-539, 48 h
# SNB-19 = assay: Growth inhibition of human SNB19 cells after 48 hrs by SRB assay; type: functional; details: SNB-19, 48 h
# SF-295 = assay: Growth inhibition of human SF295 cells after 48 hrs by SRB assay; type: functional; details: SF-295, 48 h
# UO-31 = assay: Growth inhibition of human UO31 cells after 48 hrs by SRB assay; type: functional; details: UO-31, 48 h
# SF-268 = assay: Growth inhibition of human SF268 cells after 48 hrs by SRB assay; type: functional; details: SF-268, 48 h
# TK-10 = assay: Growth inhibition of human TK10 cells after 48 hrs by SRB assay; type: functional; details: TK-10, 48 h
# RXF 393 = assay: Growth inhibition of human RXF393 cells after 48 hrs by SRB assay; type: functional; details: RXF 393, 48 h
# SN12C = assay: Growth inhibition of human SN12C cells after 48 hrs by SRB assay; type: functional
# ACHN = assay: Growth inhibition of human ACHN cells after 48 hrs by SRB assay; type: functional
# CAKI-1 = assay: Growth inhibition of human CAKI-1 cells after 48 hrs by SRB assay; type: functional; details: CAKI-1, 48 h
# A498 = assay: Growth inhibition of human A498 cells after 48 hrs by SRB assay; type: functional; details: A498, 48 h
# MDA-MB-468 = assay: Growth inhibition of human MDA-MB-468 cells after 48 hrs by SRB assay; type: functional; details: MDA-MB-468, 48 h
# 786-0 = assay: Growth inhibition of human 786-0 cells after 48 hrs by SRB assay; type: functional; details: 786-0, 48 h
# T47D = assay: Growth inhibition of human T47D cells after 48 hrs by SRB assay; type: functional
# BT-549 = assay: Growth inhibition of human BT549 cells after 48 hrs by SRB assay; type: functional; details: BT-549, 48 h
# [4] = Growth inhibition of human Hs 578T cells after 48 hrs by SRB assay; type: functional
# MCF7 = assay: Growth inhibition of human MCF7 cells after 48 hrs by SRB assay; type: functional; details: MCF7, 48 h
# MDA-MB-231 = assay: Growth inhibition of human MDA-MB-231 cells after 48 hrs by SRB assay; type: functional; details: MDA-MB-231, 48 h
# UACC-62 = assay: Growth inhibition of human UACC62 cells after 48 hrs by SRB assay; type: functional; details: UACC-62, 48 h
# UACC-257 = assay: Growth inhibition of human UACC257 cells after 48 hrs by SRB assay; type: functional; details: UACC-257, 48 h
# SK-MEL-5 = assay: Growth inhibition of human SK-MEL-5 cells after 48 hrs by SRB assay; type: functional; details: SK-MEL-5, 48 h
# SK-MEL-28 = assay: Growth inhibition of human SK-MEL-28 cells after 48 hrs by SRB assay; type: functional; details: SK-MEL-28, 48 h
# SK-MEL-2 = assay: Growth inhibition of human SK-MEL-2 cells after 48 hrs by SRB assay; type: functional; details: SK-MEL-2, 48 h
# MDA-MB-435 = assay: Growth inhibition of human MDA-MB-435 cells after 48 hrs by SRB assay; type: functional; details: MDA-MB-435, 48 h
# M14 = assay: Growth inhibition of human M14 cells after 48 hrs by SRB assay; type: functional; details: M14, 48 h
# Malme-3M = assay: Growth inhibition of human MALME-3M cells after 48 hrs by SRB assay; type: functional
# LOX IMVI = assay: Growth inhibition of human LOXIMVI cells after 48 hrs by SRB assay; type: functional
# NCI/ADR-RES = assay: Growth inhibition of human NCI/ADR-RES cells after 48 hrs by SRB assay; type: functional
# SK-OV-3 = assay: Growth inhibition of human SKOV3 cells after 48 hrs by SRB assay; type: functional; details: SK-OV-3, 48 h
# OVCAR-8 = assay: Growth inhibition of human OVCAR8 cells after 48 hrs by SRB assay; type: functional; details: OVCAR-8, 48 h
# OVCAR-5 = assay: Growth inhibition of human OVCAR5 cells after 48 hrs by SRB assay; type: functional; details: OVCAR-5, 48 h
# OVCAR-4 = assay: Growth inhibition of human OVCAR4 cells after 48 hrs by SRB assay; type: functional; details: OVCAR-4, 48 h
# OVCAR-3 = assay: Growth inhibition of human OVCAR3 cells after 48 hrs by SRB assay; type: functional; details: OVCAR-3, 48 h
# IGROV-1 = assay: Growth inhibition of human IGROV1 cells after 48 hrs by SRB assay; type: functional; details: IGROV-1, 48 h
# DU-145 = assay: Growth inhibition of human DU145 cells after 48 hrs by SRB assay; type: functional; details: DU-145, 48 h
# PC-3 = assay: Growth inhibition of human PC3 cells after 48 hrs by SRB assay; type: functional; details: PC-3, 48 h
# NCI-H460 = assay: Growth inhibition of human NCI-H460 cells after 48 hrs by SRB assay; type: functional; details: NCI-H460, 48 h
# NCI-H522 = assay: Growth inhibition of human NCI-H522 cells after 48 hrs by SRB assay; type: functional; details: NCI-H522, 48 h
# NCI-H322M = assay: Growth inhibition of human NCI-H322M cells after 48 hrs by SRB assay; type: functional
# NCI-H23 = assay: Growth inhibition of human NCI-H23 cells after 48 hrs by SRB assay; type: functional; details: NCI-H23, 48 h
# NCI-H226 = assay: Growth inhibition of human NCI-H226 cells after 48 hrs by SRB assay; type: functional; details: NCI-H226, 48 h
# HOP-92 = assay: Growth inhibition of human HOP92 cells after 48 hrs by SRB assay; type: functional; details: HOP-92, 48 h
# HOP-62 = assay: Growth inhibition of human HOP62 cells after 48 hrs by SRB assay; type: functional; details: HOP-62, 48 h
# A549 = assay: Growth inhibition of human A549/ATCC cells after 48 hrs by SRB assay; type: functional; details: A549, 48 h
# [5] = Growth inhibition of human EKVX cells after 48 hrs by SRB assay; type: functional
# SR = assay: Growth inhibition of human SR cells after 48 hrs by SRB assay; type: functional
# RPMI-8226 = assay: Growth inhibition of human RPMI8226 cells after 48 hrs by SRB assay; type: functional; details: RPMI-8226, 48 h
# HL-60 = assay: Growth inhibition of human HL60 cells after 48 hrs by SRB assay; type: functional; details: HL-60, 48 h
# K562 = assay: Growth inhibition of human K562 cells after 48 hrs by SRB assay; type: functional; details: K562, 48 h
structure (smiles),measurement,setting,value
COc1ccc(Cn2cc(CCc3cc(OC)c(OC)c(OC)c3)c3c(C)nc(N)nc32)cc1,GI50,CCRF-CEM,> 1000 nM
same,Ratio IC50,[1],4
same,LED,JC,0.2 µM
same,IC50,[2],600 nM
same,GI50,SW-620,208 nM
same,GI50,KM12,264 nM
same,GI50,HT-29,247 nM
same,GI50,HCT-15,242 nM
same,GI50,HCT-116,265 nM
same,GI50,[3],191 nM
same,GI50,COLO 205,204 nM
same,GI50,U-251,311 nM
same,GI50,SNB-75,172 nM
same,GI50,SF-539,96.4 nM
same,GI50,SNB-19,234 nM
same,GI50,SF-295,83.9 nM
same,GI50,UO-31,397 nM
same,GI50,SF-268,379 nM
same,GI50,TK-10,686 nM
same,GI50,RXF 393,44.1 nM
same,GI50,SN12C,499 nM
same,GI50,ACHN,216 nM
same,GI50,CAKI-1,206 nM
same,GI50,A498,115 nM
same,GI50,MDA-MB-468,52.4 nM
same,GI50,786-0,575 nM
same,GI50,T47D,443 nM
same,GI50,BT-549,440 nM
same,GI50,[4],139 nM
same,GI50,MCF7,46.4 nM
same,GI50,MDA-MB-231,361 nM
same,GI50,UACC-62,61.5 nM
same,GI50,UACC-257,> 1000 nM
same,GI50,SK-MEL-5,110 nM
same,GI50,SK-MEL-28,417 nM
same,GI50,SK-MEL-2,446 nM
same,GI50,MDA-MB-435,32.1 nM
same,GI50,M14,204 nM
same,GI50,Malme-3M,284 nM
same,GI50,LOX IMVI,364 nM
same,GI50,NCI/ADR-RES,202 nM
same,GI50,SK-OV-3,251 nM
same,GI50,OVCAR-8,334 nM
same,GI50,OVCAR-5,596 nM
same,GI50,OVCAR-4,338 nM
same,GI50,OVCAR-3,164 nM
same,GI50,IGROV-1,154 nM
same,GI50,DU-145,337 nM
same,GI50,PC-3,301 nM
same,GI50,NCI-H460,251 nM
same,GI50,NCI-H522,31.6 nM
same,GI50,NCI-H322M,712 nM
same,GI50,NCI-H23,428 nM
same,GI50,NCI-H226,927 nM
same,GI50,HOP-92,> 1000 nM
same,GI50,HOP-62,362 nM
same,GI50,A549,329 nM
same,GI50,[5],348 nM
same,GI50,SR,120 nM
same,GI50,RPMI-8226,713 nM
same,GI50,HL-60,220 nM
same,GI50,K562,116 nM
COc1ccccc1Sc1cn(Cc2cc(OC)c(OC)c(OC)c2)c2nc(N)nc(C)c12,LED,JC,inactive
same,IC50,[2],3000 nM
COc1ccccc1Cn1cc(CCc2cc(OC)c(OC)c(OC)c2)c2c(C)nc(N)nc21,Ratio IC50,[1],6.6
same,LED,JC,2 µM
same,IC50,[2],1000 nM
COc1ccccc1Cn1cc(Sc2ccccc2OC)c2c(C)nc(N)nc21,LED,JC,inactive
same,IC50,[2],9000 nM
